Experimental data reported in ChEMBL document CHEMBL5649168, “Discovery of a selective catalytic p300/CBP inhibitor that targets lineage-specific tumours” (Nature, 2017).

Tests used:
[1] = molecular target: Tyrosine-protein kinase ABL1 (Homo sapiens, UniProt P00519); test: Inhibition of Abl (unknown origin)
[2] = molecular target: RAC-alpha serine/threonine-protein kinase (Homo sapiens, UniProt P31749); test: Inhibition of Akt1 (unknown origin)
[3] = molecular target: Cyclin-dependent kinase 11B (Homo sapiens, UniProt P21127); test: Inhibition of CDK11 (unknown origin)
[4] = molecular target: Glycogen synthase kinase-3 alpha (Homo sapiens, UniProt P49840); test: Inhibition of Gsk3alpha (unknown origin)
[5] = molecular target: Tyrosine-protein kinase JAK2 (Homo sapiens, UniProt O60674); test: Inhibition of JAK2 (unknown origin)
[6] = molecular target: Serine/threonine-protein kinase 4 (Homo sapiens, UniProt Q13043); test: Inhibition of MST1 (unknown origin)
[7] = molecular target: cGMP-dependent protein kinase 1 (Homo sapiens, UniProt Q13976); test: Inhibition of PKG1alpha (unknown origin)
[8] = molecular target: Serine/threonine-protein kinase Sgk1 (Homo sapiens, UniProt O00141); test: Inhibition of SGK1 (unknown origin)
[9] = molecular target: Serine/threonine-protein kinase TAO2 (Homo sapiens, UniProt Q9UL54); test: Inhibition of TAOK2 (unknown origin)
[10] = molecular target: High affinity nerve growth factor receptor (Homo sapiens, UniProt P04629); test: Inhibition of TrkA (unknown origin)
[11] = molecular target: CREB-binding protein/Histone acetyltransferase p300 (Homo sapiens, UniProt Q09472+Q92793); test: Inhibition of p300/CBP in human 22Rv1 cells assessed as reduction in H3K18Ac level incubated for 24 hrs by Hoechst 33342 staining based high content microscopy analysis; format: cell-based
How it was run: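 Cells received an 8-point half-log dilution series from 10 µM. They were then fixed in 10% formaldehyde (10 min, RT), permeabilised with 0.1% Triton X-100 and blocked with 1% BSA for 1 h. Primary antibodies were applied overnight at 4 °C, followed by Alexa488 anti-rabbit, Alexa555 anti-mouse and Hoechst 33342 for 1 h. Fifteen fields per well were imaged and average mean intensity taken. EC50 came from a sigmoidal fit.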

HCC4006 = test: Antiproliferative activity against human HCC4006 cells assessed as inhibition of cell viability incubated for 3 to 5 days by Celltiter-Glo luminescent assay; format: functional, cell-based
NCI-H727 = test: Antiproliferative activity against human NCI-H727 cells assessed as inhibition of cell viability incubated for 3 to 5 days by Celltiter-Glo luminescent assay; format: functional, cell-based
NCI-H838 = test: Antiproliferative activity against human NCI-H838 cells assessed as inhibition of cell viability incubated for 3 to 5 days by Celltiter-Glo luminescent assay; format: functional, cell-based
HCC2935 = test: Antiproliferative activity against human HCC2935 cells assessed as inhibition of cell viability incubated for 3 to 5 days by Celltiter-Glo luminescent assay; format: functional, cell-based
Hs 695T = test: Antiproliferative activity against human Hs 695T cells assessed as inhibition of cell viability incubated for 3 to 5 days by Celltiter-Glo luminescent assay; format: functional, cell-based
A-375 = test: Antiproliferative activity against human A-375 cells assessed as inhibition of cell viability incubated for 3 to 5 days by Celltiter-Glo luminescent assay; format: functional, cell-based
BJAB = test: Antiproliferative activity against human BJAB cells assessed as inhibition of cell viability incubated for 3 to 5 days by Celltiter-Glo luminescent assay; format: functional, cell-based
U-2973 = test: Antiproliferative activity against human U-2973 cells assessed as inhibition of cell viability incubated for 3 to 5 days by Celltiter-Glo luminescent assay; format: functional, cell-based
Rec1 = test: Antiproliferative activity against human REC1 cells assessed as inhibition of cell viability incubated for 3 to 5 days by Celltiter-Glo luminescent assay; format: functional, cell-based
Farage = test: Antiproliferative activity against human Farage cells assessed as inhibition of cell viability incubated for 3 to 5 days by Celltiter-Glo luminescent assay; format: functional, cell-based
OCI-AML2 = test: Antiproliferative activity against human OCI-AML2 cells assessed as inhibition of cell viability incubated for 3 to 5 days by Celltiter-Glo luminescent assay; format: functional, cell-based
K562 = test: Antiproliferative activity against human K562 cells assessed as inhibition of cell viability incubated for 3 to 5 days by Celltiter-Glo luminescent assay; format: functional, cell-based
Kasumi 1 = test: cells; settings: Homo sapiens

Tyrosine-protein kinase JAK2, sequence (O60674 whole entry): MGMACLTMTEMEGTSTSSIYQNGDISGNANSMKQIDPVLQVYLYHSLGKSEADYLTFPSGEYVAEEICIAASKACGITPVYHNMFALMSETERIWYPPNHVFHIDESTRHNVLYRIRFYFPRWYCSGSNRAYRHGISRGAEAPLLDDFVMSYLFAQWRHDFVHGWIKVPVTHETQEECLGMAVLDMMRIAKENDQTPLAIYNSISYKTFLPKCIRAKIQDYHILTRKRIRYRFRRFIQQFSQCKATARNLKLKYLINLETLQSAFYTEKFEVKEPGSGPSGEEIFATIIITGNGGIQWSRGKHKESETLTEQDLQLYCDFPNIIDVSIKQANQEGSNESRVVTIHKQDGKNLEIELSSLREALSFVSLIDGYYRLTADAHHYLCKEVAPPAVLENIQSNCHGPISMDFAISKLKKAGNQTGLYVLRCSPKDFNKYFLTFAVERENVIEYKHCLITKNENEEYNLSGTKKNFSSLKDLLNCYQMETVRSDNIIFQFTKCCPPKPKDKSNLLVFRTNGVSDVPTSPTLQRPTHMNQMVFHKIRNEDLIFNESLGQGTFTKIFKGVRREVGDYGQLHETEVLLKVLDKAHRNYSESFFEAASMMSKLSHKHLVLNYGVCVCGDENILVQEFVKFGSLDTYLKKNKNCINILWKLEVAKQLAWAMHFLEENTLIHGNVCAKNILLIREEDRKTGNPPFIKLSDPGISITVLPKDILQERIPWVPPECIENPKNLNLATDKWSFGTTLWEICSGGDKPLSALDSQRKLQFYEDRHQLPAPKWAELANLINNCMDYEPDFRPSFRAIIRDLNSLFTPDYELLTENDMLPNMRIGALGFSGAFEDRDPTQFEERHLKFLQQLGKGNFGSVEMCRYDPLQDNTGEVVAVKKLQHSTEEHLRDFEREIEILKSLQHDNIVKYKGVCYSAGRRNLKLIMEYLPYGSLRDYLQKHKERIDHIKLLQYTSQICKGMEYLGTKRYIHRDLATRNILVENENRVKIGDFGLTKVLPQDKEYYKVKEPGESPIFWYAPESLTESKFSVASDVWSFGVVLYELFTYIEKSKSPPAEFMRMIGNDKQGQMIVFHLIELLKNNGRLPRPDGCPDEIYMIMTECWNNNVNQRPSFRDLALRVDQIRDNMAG
Serine/threonine-protein kinase 4, sequence (Q13043 whole entry): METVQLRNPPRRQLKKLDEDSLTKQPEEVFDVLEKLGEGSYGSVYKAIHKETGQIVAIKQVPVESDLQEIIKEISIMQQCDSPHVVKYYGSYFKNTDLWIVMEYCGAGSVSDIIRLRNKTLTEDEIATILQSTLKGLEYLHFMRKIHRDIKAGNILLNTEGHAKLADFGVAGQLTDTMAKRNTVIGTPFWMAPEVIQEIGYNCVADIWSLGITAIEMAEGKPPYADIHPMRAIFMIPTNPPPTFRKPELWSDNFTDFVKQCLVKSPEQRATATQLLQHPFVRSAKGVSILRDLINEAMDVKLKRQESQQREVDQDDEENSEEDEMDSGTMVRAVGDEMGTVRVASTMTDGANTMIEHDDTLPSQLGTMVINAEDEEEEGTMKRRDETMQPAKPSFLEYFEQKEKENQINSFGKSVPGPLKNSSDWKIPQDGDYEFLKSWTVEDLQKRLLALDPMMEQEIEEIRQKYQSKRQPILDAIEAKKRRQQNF
High affinity nerve growth factor receptor, sequence (P04629 whole entry): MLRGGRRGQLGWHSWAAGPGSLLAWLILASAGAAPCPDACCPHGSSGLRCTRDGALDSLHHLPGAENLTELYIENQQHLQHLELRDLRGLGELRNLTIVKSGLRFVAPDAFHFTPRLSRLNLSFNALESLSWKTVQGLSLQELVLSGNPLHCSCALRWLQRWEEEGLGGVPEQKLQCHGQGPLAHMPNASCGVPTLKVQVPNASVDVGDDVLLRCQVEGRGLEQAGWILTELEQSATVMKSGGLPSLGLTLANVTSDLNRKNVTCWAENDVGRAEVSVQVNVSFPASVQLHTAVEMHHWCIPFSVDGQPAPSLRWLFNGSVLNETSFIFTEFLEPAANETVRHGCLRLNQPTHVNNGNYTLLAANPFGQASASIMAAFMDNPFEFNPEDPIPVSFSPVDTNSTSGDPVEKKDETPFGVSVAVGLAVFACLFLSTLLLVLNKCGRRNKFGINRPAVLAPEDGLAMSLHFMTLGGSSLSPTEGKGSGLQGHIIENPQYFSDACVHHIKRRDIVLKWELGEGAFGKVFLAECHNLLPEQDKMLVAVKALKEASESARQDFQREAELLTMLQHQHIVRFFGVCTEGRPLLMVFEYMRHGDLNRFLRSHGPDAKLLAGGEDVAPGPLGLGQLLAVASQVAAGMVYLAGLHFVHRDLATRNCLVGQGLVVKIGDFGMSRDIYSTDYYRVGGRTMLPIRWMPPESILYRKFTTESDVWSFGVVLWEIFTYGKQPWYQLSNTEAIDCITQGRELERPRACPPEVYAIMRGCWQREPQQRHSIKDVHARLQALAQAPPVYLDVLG
Tyrosine-protein kinase ABL1, sequence (P00519 whole entry): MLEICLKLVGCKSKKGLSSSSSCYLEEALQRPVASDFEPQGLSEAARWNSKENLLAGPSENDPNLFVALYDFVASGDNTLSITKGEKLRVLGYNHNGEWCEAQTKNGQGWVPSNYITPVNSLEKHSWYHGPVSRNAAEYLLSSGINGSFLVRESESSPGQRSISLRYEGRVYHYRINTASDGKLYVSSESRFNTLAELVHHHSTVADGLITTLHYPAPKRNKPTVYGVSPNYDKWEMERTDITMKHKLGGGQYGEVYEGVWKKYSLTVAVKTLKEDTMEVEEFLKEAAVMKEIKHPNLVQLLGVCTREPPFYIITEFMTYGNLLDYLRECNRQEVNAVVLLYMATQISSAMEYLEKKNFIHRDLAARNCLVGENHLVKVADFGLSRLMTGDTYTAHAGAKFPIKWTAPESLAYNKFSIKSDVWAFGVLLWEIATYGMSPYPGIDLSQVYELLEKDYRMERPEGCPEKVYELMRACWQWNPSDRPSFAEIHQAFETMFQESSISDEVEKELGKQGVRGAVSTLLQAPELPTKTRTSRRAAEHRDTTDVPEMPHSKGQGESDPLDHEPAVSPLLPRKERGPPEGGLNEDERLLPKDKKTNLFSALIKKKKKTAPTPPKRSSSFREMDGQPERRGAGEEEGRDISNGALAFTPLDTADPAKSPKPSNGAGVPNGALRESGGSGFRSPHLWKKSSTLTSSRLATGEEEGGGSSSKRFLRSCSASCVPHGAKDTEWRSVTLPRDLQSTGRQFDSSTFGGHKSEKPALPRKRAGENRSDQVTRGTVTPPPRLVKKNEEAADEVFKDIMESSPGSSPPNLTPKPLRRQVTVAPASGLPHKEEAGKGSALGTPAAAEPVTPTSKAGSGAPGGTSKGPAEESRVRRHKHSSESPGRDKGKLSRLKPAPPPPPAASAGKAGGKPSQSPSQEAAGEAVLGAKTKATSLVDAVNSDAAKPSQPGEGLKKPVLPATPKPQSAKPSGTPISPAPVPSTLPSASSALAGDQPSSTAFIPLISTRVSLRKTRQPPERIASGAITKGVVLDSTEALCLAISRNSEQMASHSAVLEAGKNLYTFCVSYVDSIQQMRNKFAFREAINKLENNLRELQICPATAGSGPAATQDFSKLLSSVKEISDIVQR
Glycogen synthase kinase-3 alpha, sequence (P49840 whole entry): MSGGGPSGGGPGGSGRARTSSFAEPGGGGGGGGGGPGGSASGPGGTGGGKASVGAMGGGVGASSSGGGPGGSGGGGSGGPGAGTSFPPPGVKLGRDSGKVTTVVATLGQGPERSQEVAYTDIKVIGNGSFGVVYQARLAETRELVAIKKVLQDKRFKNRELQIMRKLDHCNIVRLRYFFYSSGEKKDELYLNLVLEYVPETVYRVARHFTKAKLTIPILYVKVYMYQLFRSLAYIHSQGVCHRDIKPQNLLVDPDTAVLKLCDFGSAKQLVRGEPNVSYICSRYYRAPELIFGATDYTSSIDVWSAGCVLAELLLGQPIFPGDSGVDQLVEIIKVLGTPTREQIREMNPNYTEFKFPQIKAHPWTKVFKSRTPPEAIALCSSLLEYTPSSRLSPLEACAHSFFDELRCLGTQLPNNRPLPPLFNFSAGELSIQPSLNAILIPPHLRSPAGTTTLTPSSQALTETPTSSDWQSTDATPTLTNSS
Serine/threonine-protein kinase Sgk1, sequence (O00141 whole entry): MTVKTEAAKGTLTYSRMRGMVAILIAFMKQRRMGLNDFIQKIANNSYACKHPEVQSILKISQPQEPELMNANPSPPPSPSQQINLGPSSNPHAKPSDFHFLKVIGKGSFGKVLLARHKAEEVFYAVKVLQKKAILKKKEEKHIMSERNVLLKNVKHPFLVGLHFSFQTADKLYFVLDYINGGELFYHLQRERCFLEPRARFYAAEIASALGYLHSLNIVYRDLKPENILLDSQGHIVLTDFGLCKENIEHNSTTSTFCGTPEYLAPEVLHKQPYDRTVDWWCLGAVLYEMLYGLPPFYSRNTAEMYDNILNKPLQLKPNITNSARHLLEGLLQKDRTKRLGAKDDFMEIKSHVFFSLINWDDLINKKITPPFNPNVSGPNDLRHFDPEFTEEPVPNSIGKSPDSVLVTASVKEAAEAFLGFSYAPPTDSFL
RAC-alpha serine/threonine-protein kinase, sequence (P31749 whole entry): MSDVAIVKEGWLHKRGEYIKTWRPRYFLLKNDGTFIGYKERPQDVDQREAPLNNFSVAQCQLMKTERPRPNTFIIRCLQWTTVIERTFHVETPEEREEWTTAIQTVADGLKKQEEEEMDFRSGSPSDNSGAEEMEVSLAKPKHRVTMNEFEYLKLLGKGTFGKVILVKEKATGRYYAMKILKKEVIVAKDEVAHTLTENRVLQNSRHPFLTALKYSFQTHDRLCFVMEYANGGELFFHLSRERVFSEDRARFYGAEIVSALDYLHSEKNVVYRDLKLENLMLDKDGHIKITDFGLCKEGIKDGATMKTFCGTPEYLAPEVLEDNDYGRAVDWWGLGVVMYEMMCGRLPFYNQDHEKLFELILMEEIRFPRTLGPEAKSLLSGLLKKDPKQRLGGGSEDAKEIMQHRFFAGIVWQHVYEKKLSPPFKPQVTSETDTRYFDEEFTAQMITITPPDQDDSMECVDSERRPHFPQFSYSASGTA

## CNC(=O)Nc1ccc2c(c1)CC[C@@]21OC(=O)N(CC(=O)N(Cc2ccc(F)cc2)[C@@H](C)C(F)(F)F)C1=O [A-485]
[1]
  IC50: > 10 µM
[2]
  IC50: > 10 µM
[3]
  IC50: > 10 µM
[4]
  IC50: > 10 µM
[5]
  IC50: > 10 µM
[6]
  IC50: > 10 µM
[7]
  IC50: > 10 µM
[8]
  IC50: > 10 µM
[9]
  IC50: > 10 µM
[10]
  IC50: > 10 µM
[11]
  INH: 3.79 µM
HCC4006
  EC50: 4.64 µM
NCI-H727
  EC50: 6.63 µM
NCI-H838
  EC50: 6.99 µM
HCC2935
  EC50: > 10 µM
Hs 695T
  EC50: 3.57 µM
A-375
  EC50: > 10 µM
BJAB
  EC50: 280 nM
U-2973
  EC50: 660 nM
Rec1
  EC50: > 10 µM
Farage
  EC50: > 10 µM
OCI-AML2
  EC50: 2030 nM
K562
  EC50: 1270 nM
Kasumi 1
  EC50: 290 nM
